Measurements as given in ChEMBL document CHEMBL1143721, “Bioactive polyketides from Peperomia duclouxii” (J Nat Prod, 2007).
Values after ≈ are worked out from the molar mass of the structure shown.

What was measured:
HepG2 = experiment: Growth inhibition of HepG2 cells; assay type: functional, cell-based; conditions: Homo sapiens
Summary of the method: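 HepG2 cells kept in D-MEM with 10% FBS and 80 µg/mL kanamycin. Growth inhibition measured, IC50 taken as the concentration giving 50% growth inhibition, reported in µg/mL.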

WI-38 = experiment: Growth inhibition of WI38 cells; assay type: functional, cell-based; conditions: Homo sapiens
WI-38 VA13 = experiment: Growth inhibition of VA13 cells; assay type: functional, cell-based; conditions: Homo sapiens
Summary of the method: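 VA-13 malignant lung tumor cells kept in RITC 80-7 medium with 10% FBS and 80 µg/mL kanamycin. Growth inhibition measured, IC50 taken as the concentration giving 50% growth inhibition, reported in µg/mL.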

A549 [1] = experiment: Inhibition of IL-1-alpha-stimulated ICAM1 expression in human A549 cells; assay type: functional, cell-based
Summary of the method: (§1)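 A549 human lung carcinoma cells grown in RPMI 1640 with heat-inactivated 10% FBS, penicillin G and streptomycin. ICAM-1 induced with recombinant IL-1α or TNF-α. Cell-surface ICAM-1 detected with mouse anti-human ICAM-1 antibody C167 and peroxidase-conjugated goat anti-mouse IgG. Viability checked in parallel by MTT assay.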

A549 [2] = experiment: Inhibition of TNF-alpha-stimulated ICAM1 expression in human A549 cells; assay type: functional, cell-based; summary of the method: as §1
MDR [3] = experiment: Effect on calcein accumulation in MDR 2780AD cells at 2.5 ug/mL relative to control; assay type: functional, Homo sapiens
Summary of the method: (§2)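 Multidrug-resistant human ovarian cancer 2780AD (AD10) cells grown in RPMI-1640 with 10% FBS and 80 µg/mL kanamycin. Cells are exposed to test agent at 0.25, 2.5 and 25 µg/mL. Calcein formed from calcein AM by endogenous esterase is read as fluorescence per well, mean of triplicates. Results are given as % of untreated control, or relative to verapamil at the same concentration.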

MDR [4] = experiment: Effect on calcein accumulation in MDR 2780AD cells at 25 ug/mL relative to control; assay type: functional, Homo sapiens; summary of the method: as §2
MDR [5] = experiment: Effect on calcein accumulation in MDR 2780AD cells at 0.25 ug/mL relative to control; assay type: functional, Homo sapiens; summary of the method: as §2
MDR [6] = experiment: Effect on calcein accumulation in MDR 2780AD cells at 0.25 ug/mL relative to verapamil; assay type: functional, Homo sapiens; summary of the method: as §2
MDR [7] = experiment: Effect on calcein accumulation in MDR 2780AD cells at 2.5 ug/mL relative to verapamil; assay type: functional, Homo sapiens; summary of the method: as §2
MDR [8] = experiment: Effect on calcein accumulation in MDR 2780AD cells at 25 ug/mL relative to verapamil; assay type: functional, Homo sapiens; summary of the method: as §2

Row | Compound | IC50 (HepG2) [µg/mL] | IC50 (A549 [1]) [µg/mL] | IC50 (A549 [2]) [µg/mL] | IC50 (WI-38) [µg/mL] | IC50 (WI-38 VA13) [µg/mL] | also measured
1 | O=C(CCCCCCCCCCCCc1ccc2c(c1)OCO2)C1=C(O)CCC(O)C1=O (stereo not given) | – | 43.3 (≈ 97.4 µM) | 27.2 (≈ 61.2 µM) | – | – | –
2 | O=C1CCCC2=C1[C@H](O)C[C@H](CCCCCCCCCCCCc1ccc3c(c1)OCO3)O2 | 18.2 (≈ 39.9 µM) | 65.2 (≈ 143 µM) | 48.8 (≈ 107 µM) | > 20 | > 20 | –
3 | COc1ccc(CCN(C)CCCC(C#N)(c2ccc(OC)c(OC)c2)C(C)C)cc1OC (stereo not given) | – | – | – | – | – | Activity (MDR [3]): 114%; Activity (MDR [4]): 138%; Activity (MDR [5]): 114%
4 | COc1cccc2c1C(=O)c1c(O)c3c(c(O)c1C2=O)C[C@@](O)(C(=O)CO)C[C@@H]3O[C@H]1C[C@H](N)[C@H](O)[C@H](C)O1 [DOXORUBICIN] | 0.41 (≈ 0.754 µM) | – | – | – | 0.39 (≈ 0.718 µM) | –
5 | CC1(C)C[C@H](O)C[C@@]2(C)OC(=O)C=C12 [LOLIOLIDE] | > 20 | – | – | > 20 | > 20 | –
6 | CC(=O)O[C@H]1C(=O)[C@@]2(C)[C@H]([C@H](OC(=O)c3ccccc3)[C@]3(O)C[C@H](OC(=O)[C@H](O)[C@@H](NC(=O)c4ccccc4)c4ccccc4)C(C)=C1C3(C)C)[C@]1(OC(C)=O)CO[C@@H]1C[C@@H]2O [PACLITAXEL] | 0.69 (≈ 0.808 µM) | – | – | 0.05 (≈ 0.0586 µM) | – | –
7 | C=C(C)[C@@H]1CCC(=C)[C@H](O)CCC(=C)[C@@H](O)C1 [SINUGIBBERODIOL] | – | – | – | – | – | Activity (MDR [6]): 100%; Activity (MDR [3]): 137%; Activity (MDR [7]): 120%; Activity (MDR [4]): 160%; Activity (MDR [5]): 113%; Activity (MDR [8]): 116%
8 | O=C(CCCCCCCCCCCCCCc1ccc2c(c1)OCO2)C1=C(O)CCC(O)C1=O (stereo not given) [SURINONE A] | 7.4 (≈ 15.7 µM) | 51.4 (≈ 109 µM) | 33.5 (≈ 70.9 µM) | 8.6 (≈ 18.2 µM) | 4.4 (≈ 9.31 µM) | –

The next lines start with results.

Row | IC50 (HepG2) [µg/mL] | IC50 (A549 [1]) [µg/mL] | IC50 (A549 [2]) [µg/mL] | Compound | IC50 (WI-38) [µg/mL] | IC50 (WI-38 VA13) [µg/mL] | also measured
9 | > 20 | – | – | COc1cc(/C=C/C(=O)NCCc2ccc(O)c(OC)c2)ccc1O | > 20 | > 20 | –
10 | > 20 | – | – | COc1cc(/C=C/C(=O)NCCc2ccc(O)c(O)c2)ccc1O [N-TRANS-FERULOYLDOPAMINE] | > 20 | > 20 | –
11 | 9.2 (≈ 23 µM) | 36.8 (≈ 91.9 µM) | 22.9 (≈ 57.2 µM) | O=C(CCCCCCCCCCCCc1ccccc1)C1=C(O)CCC(O)C1=O (stereo not given) [OLEIFERINONE] | 9.6 (≈ 24 µM) | 5.8 (≈ 14.5 µM) | –
12 | > 20 | – | – | CC(C)CNC(=O)/C=C/CCCCc1ccc2c(c1)OCO2 [PIPERCALLOSIDINE] | > 20 | > 20 | –
13 | > 20 | – | – | COc1cc(/C=C/C(=O)NCCc2ccc(O)cc2)cc(OC)c1O [TRANS-N-SINAPOYLTYRAMINE] | > 20 | > 20 | –
